Usually IC50 stands for the midpoint of a concentration-inhibition curve. The low end stands for greater potency, the high end for weaker potency.

The source of these data is ChEMBL document CHEMBL1157772, “In vitro cytotoxic activity of isolated acridones alkaloids from Zanthoxylum leprieurii Guill. et Perr” (Bioorg Med Chem, 2010).

Common to all, as to type: functional, cell-based
One test relates to DLD-1. Description: Cytotoxicity against human DLD1 cells after 48 hrs by resazurin reduction assay. Particulars: DLD-1, 48 h. In outline:
(§1)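 Cell lines from ATCC, grown in MEM with Earle's salts, 10% fetal calf serum, vitamins, sodium pyruvate, non-essential amino acids, penicillin/streptomycin, at 37 °C, 5% CO2. Cells (5 × 10^3/well) adhered 16 h, then exposed 48 h to increasing concentrations in medium with 0.25% (v/v) final DMSO. Resazurin reduction read by fluorescence (ex 530/em 590 nm). IC50 as mean ± SD, two experiments in triplicate.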
In general terms: Resazurin is reduced to fluorescent resorufin, in cell work by metabolically active cells.

The nature of test [1]: Cytotoxicity against human WS1 cells after 48 hrs by resazurin reduction assay. Particulars: WS1, 48 h. The method in brief:
as §1

In another test the test system is A549. Put plainly: Cytotoxicity against human A549 cells after 48 hrs by resazurin reduction assay. Particulars: A549, 48 h. In outline:
as §1

On to `CCCCCCCCCCCCCCCCCCCCCCCC(=O)NCCc1ccc(O)cc1`, for which the concentration for half-maximal inhibition (IC50) (in the test on DLD-1; in test [1]; in the test with A549) was more than 100 µM each time.

Consider `COc1cc2c(c(O)c1OC)c(=O)c1ccccc1n2C` [ARBORININE], for which the IC50 stood at 74 µM in the test on DLD-1, 56 µM in test [1] and 35 µM in the test on A549.

Take `COc1cc([C@@H]2c3cc4c(cc3[C@@H](O[C@@H]3O[C@@H]5CO[C@@H](C)O[C@H]5[C@H](O)[C@H]3O)[C@H]3COC(=O)[C@H]23)OCO4)cc(OC)c1O` [ETOPOSIDE]: the IC50 is 10 µM with DLD-1, 4.3 µM in test [1] and 16 µM in the test with A549.

On to `COc1cc(O)cc2c1c(=O)c1ccccc1n2C` [TEGERRARDIN A], for which the IC50 stood at 71 µM in the test with DLD-1, 42 µM in test [1] and 36 µM in the test on A549.

With `COc1cc2ccc(=O)oc2cc1OC` [SCOPARONE], the half-inhibitory concentration (IC50) (in the test on DLD-1; in test [1]; with A549) was more than 100 µM throughout.

With `COc1c(O)cc2c(c1OC)c(=O)c1ccccc1n2C`, the half-maximal inhibitory concentration (IC50) worked out at 77 µM in the test with DLD-1, 74 µM in test [1] and 52 µM in the test on A549.

For the molecule `COc1cc(O)c(OC)c2c1c(=O)c1ccccc1n2C`, the IC50 (with DLD-1; in test [1]; in the test with A549) was more than 100 µM throughout.

On to `COc1cc(O)c2c(=O)c3ccccc3n(C)c2c1`, for which the values for the 50% inhibitory concentration (IC50) (in the test on DLD-1; in test [1]; with A549) were 27 µM, 51 µM and 31 µM, respectively.

As for `COc1ccc([C@@H]2CC(=O)c3c(O)cc(O[C@@H]4O[C@H](CO[C@@H]5O[C@@H](C)[C@H](O)[C@@H](O)[C@H]5O)[C@@H](O)[C@H](O)[C@H]4O)cc3O2)cc1O` [HESPERIDIN], the concentration for half-maximal inhibition (IC50) (with DLD-1; in test [1]; in the test with A549) was more than 100 µM each time.
